Results from ChEMBL document CHEMBL4680061, “Unveiling the active isomer of cycloalanopine, a cyclic opine from Lactobacillus rhamnosus LS8, through synthesis and analog production” (2020).
In brackets after ≈: the same amount, converted by molar mass. Activity calls are given as the source filed them. The rule behind the calls is not given here.

How the values were obtained:
Salmonella typhimurium [1] = test: Antibacterial activity against Salmonella typhimurium ATCC 13311 assessed as bacterial growth inhibition after overnight incubation by spot-on-lawn assay; assay type: functional, Salmonella enterica subsp. enterica serovar Typhimurium; details: Salmonella enterica
Method in brief: (§1)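 Overnight cultures were grown in Luria broth at 37 °C and used to seed 5 mL soft agar (0.75%) in the same medium, poured over 1.5% hard agar. Compounds in MQ-H2O or DMSO were two-fold serially diluted from stock, and 10 µL of each was spotted. After drying, plates were incubated overnight at 37 °C. Growth inhibition at each spot was scored, and MIC was taken from triplicates.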

Escherichia coli [2] = test: Antibacterial activity against Escherichia coli ATCC 25922 assessed as bacterial growth inhibition after overnight incubation by spot-on-lawn assay; assay type: functional; method in brief: as §1
Acinetobacter baumannii [3] = test: Antibacterial activity against Acinetobacter baumannii ATCC 19606 assessed as bacterial growth inhibition after overnight incubation by spot-on-lawn assay; assay type: functional; details: ATCC 19606 = CIP 70.34 = JCM 6841; method in brief: as §1
Pseudomonas aeruginosa [4] = test: Antibacterial activity against Pseudomonas aeruginosa ATCC 14207 assessed as bacterial growth inhibition after overnight incubation by spot-on-lawn assay; assay type: functional; method in brief: as §1
Enterococcus faecalis [5] = test: Antibacterial activity against Enterococcus faecalis ATCC 7080 assessed as bacterial growth inhibition after overnight incubation by spot-on-lawn assay; assay type: functional
Method in brief: (§2)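 Lawns were prepared in All Purpose Tween medium at 25 °C: overnight cultures went into 5 mL soft agar (0.75%) poured onto 1.5% agar plates. Aqueous or DMSO solutions were two-fold serially diluted, and 10 µL aliquots were spotted and dried. Plates were incubated overnight at 25 °C. Inhibition was read at the spot locations, and MIC was based on triplicates.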

Listeria monocytogenes [6] = test: Antibacterial activity against Listeria monocytogenes ATCC 15313 assessed as bacterial growth inhibition after overnight incubation by spot-on-lawn assay; assay type: functional; method in brief: as §2
Staphylococcus aureus [7] = test: Antibacterial activity against Staphylococcus aureus ATCC 25923 assessed as bacterial growth inhibition after overnight incubation by spot-on-lawn assay; assay type: functional
Method in brief: (§3)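 Tryptic Soy Broth at 25 °C was used for culture and for the 0.75% soft-agar overlay, which was seeded from overnight cultures and poured onto 1.5% agar. Two-fold dilution series in MQ-H2O or DMSO were spotted (10 µL), dried, and incubated overnight at 25 °C. Growth inhibition at each spot was recorded, and MIC was derived from triplicate assays.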

Salmonella typhimurium [8] = test: Antibacterial activity against Salmonella typhimurium ATCC 13311 assessed as bacterial growth inhibition at 250 mg/ml after overnight incubation by spot-on-lawn assay; assay type: functional, organism-based; details: Salmonella enterica subsp. enterica serovar Typhimurium; method in brief: as §1
Escherichia coli [9] = test: Antibacterial activity against Escherichia coli ATCC 25922 assessed as bacterial growth inhibition at 250 mg/ml after overnight incubation by spot-on-lawn assay; assay type: functional, organism-based; method in brief: as §1
Acinetobacter baumannii [10] = test: Antibacterial activity against Acinetobacter baumannii ATCC 19606 assessed as bacterial growth inhibition at 250 mg/ml after overnight incubation by spot-on-lawn assay; assay type: functional, organism-based; details: ATCC 19606 = CIP 70.34 = JCM 6841; method in brief: as §1
Pseudomonas aeruginosa [11] = test: Antibacterial activity against Pseudomonas aeruginosa ATCC 14207 assessed as bacterial growth inhibition at 250 mg/ml after overnight incubation by spot-on-lawn assay; assay type: functional, organism-based; method in brief: as §1
Listeria monocytogenes [12] = test: Antibacterial activity against Listeria monocytogenes ATCC 15313 assessed as bacterial growth inhibition at 250 mg/ml after overnight incubation by spot-on-lawn assay; assay type: functional, organism-based; method in brief: as §2
Enterococcus faecalis [13] = test: Antibacterial activity against Enterococcus faecalis ATCC 7080 assessed as bacterial growth inhibition at 250 mg/ml after overnight incubation by spot-on-lawn assay; assay type: functional, organism-based; method in brief: as §2
Staphylococcus aureus [14] = test: Antibacterial activity against Staphylococcus aureus ATCC 25923 assessed as bacterial growth inhibition at 250 mg/ml after overnight incubation by spot-on-lawn assay; assay type: functional, organism-based; method in brief: as §3

Row | SMILES | MIC (Salmonella typhimurium [1]) [mg/mL] | MIC (Escherichia coli [2]) [mg/mL] | MIC (Acinetobacter baumannii [3]) [mg/mL] | MIC (Pseudomonas aeruginosa [4]) [mg/mL] | MIC (Enterococcus faecalis [5]) [mg/mL] | MIC (Listeria monocytogenes [6]) [mg/mL] | MIC (Staphylococcus aureus [7]) [mg/mL] | Activity (Salmonella typhimurium [8]) | Activity (Escherichia coli [9]) | Activity (Acinetobacter baumannii [10]) | Activity (Pseudomonas aeruginosa [11]) | Activity (Listeria monocytogenes [12]) | Activity (Enterococcus faecalis [13]) | Activity (Staphylococcus aureus [14])
1 | C[C@H]1N[C@@H](CCCCN)C(=O)NNC1=O | 3.9 (≈ 18.2 mM) | 0.49 (≈ 2.29 mM) | 0.98 (≈ 4.57 mM) | 62 (≈ 289 mM) | 62 (≈ 289 mM) | 7.8 (≈ 36.4 mM) | 31 (≈ 145 mM) |  |  |  |  |  |  | 
2 | C[C@H]1N[C@H](C)C(=O)NNC1=O |  |  |  |  |  |  |  | inactive | inactive | inactive | inactive | inactive | inactive | inactive
3 | C[C@@H]1N[C@@H](C)C(=O)NNC1=O |  |  |  |  |  |  |  | inactive | inactive | inactive | inactive | inactive | inactive | inactive
4 | C[C@H]1N[C@H](CCCCN)C(=O)NNC1=O | 62 (≈ 289 mM) | 31 (≈ 145 mM) | 62 (≈ 289 mM) |  | 16 (≈ 74.7 mM) | 16 (≈ 74.7 mM) | 62 (≈ 289 mM) |  |  |  |  |  |  | 

More lines, main results first:

Row | MIC (Salmonella typhimurium [1]) [mg/mL] | MIC (Escherichia coli [2]) [mg/mL] | MIC (Acinetobacter baumannii [3]) [mg/mL] | MIC (Pseudomonas aeruginosa [4]) [mg/mL] | MIC (Enterococcus faecalis [5]) [mg/mL] | MIC (Listeria monocytogenes [6]) [mg/mL] | MIC (Staphylococcus aureus [7]) [mg/mL] | SMILES | Activity (Salmonella typhimurium [8]) | Activity (Escherichia coli [9]) | Activity (Acinetobacter baumannii [10]) | Activity (Pseudomonas aeruginosa [11]) | Activity (Listeria monocytogenes [12]) | Activity (Enterococcus faecalis [13]) | Activity (Staphylococcus aureus [14])
5 | 19 (≈ 133 mM) | 2.3 (≈ 16.1 mM) | 19 (≈ 133 mM) | 38 (≈ 265 mM) |  | 38 (≈ 265 mM) | 75 (≈ 524 mM) | C[C@@H]1NCC(=O)NNC1=O |  |  |  |  |  |  | 
6 | 26 (≈ 165 mM) | 3.2 (≈ 20.4 mM) |  | 52 (≈ 331 mM) | 26 (≈ 165 mM) | 26 (≈ 165 mM) | 26 (≈ 165 mM) | C[C@@H]1N[C@H](C)C(=O)NNC1=O |  |  |  |  |  |  | 
7 | 0.98 (≈ 6.85 mM) | 0.06 (≈ 0.419 mM) | 0.12 (≈ 0.838 mM) | 3.9 (≈ 27.2 mM) | 2 (≈ 14 mM) | 2 (≈ 14 mM) | 2 (≈ 14 mM) | C[C@H]1NCC(=O)NNC1=O |  |  |  |  |  |  | 
